Screening results (PubChem BioAssay)
A selection: hits, their analogues and other compounds. The true share with any hit is near 11%.
WT yeast gro inh: growth inhibition of WT yeast, mitochondrial fusion screen; AID 1362; 2.1% of 190,000 active; mitochondrial fusion phenotypic screen, WT strain; inhibition, % at 10 µM; in the data active = inhibition above about 58%; tested in S. cerevisiae
Diaphorase act: activates diaphorase or chemically reduces, flagging diaphorase assay artifacts | 0.005% of 190,000 active | AID 1229 | Diaphorase/resazurin coupled assay, resorufin fluorescence, 16 min; hits give high values; 1 = vehicle wells, 0 = NADH-free wells | activation factor at 20 µM;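 active = diaphorase activity raised at least twofold by the compound at 20 µM; inactive = activation factor below 2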
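Test system: Clostridium kluyveri diaphorase, purified enzyme. Buffer or medium: 50 mM HEPES pH 7.4 buffer plus MgCl2 and Tween 20. Also added: 0.114 mM NADH and 0.1 mM resazurin, final amounts. Dosing: compound 20 µM once, DMSO 1%. Schedule: 16 min enzyme reaction, ambient temperature. Detection: fluorescence of resorufin, 544 nm excitation, 590 nm emission.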
L major viab: Leishmania major promastigote growth inhibition | Leishmania major promastigotes, resazurin fluorescence viability | inhibition, % at 10 µM | 9% of 200,000 active;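 also: promastigotes grown with compound for 44 hours at 28 °C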
G6PDH CS: L. mesenteroides G6PDH inhibition counter-screen | inhibition, % at 5 µM | 0.12% of 200,000 active | AID 1020 | Purified L. mesenteroides G6PDH, diaphorase/resazurin coupled fluorescence, 45 min
Diaphorase inh: counter-screen for diaphorase-based assays: diaphorase inhibitors and chemical oxidizers; diaphorase resazurin-to-resorufin fluorescence, NADH, 16 min; bacterial (C. kluyveri) enzyme, not human; inhibition, % at 20 µM; 0.69% of 190,000 active;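 active = primary screen inhibition at 20 µM above a set limit, cut at about 50% in these data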;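 also: plate controls were DMSO with full reaction for no effect and wells lacking NADH for full effect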
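material = Clostridium kluyveri diaphorase enzyme | amount = 0.14 U/mL diaphorase, enzyme working solution | schedule = incubation 16 min, room temperature | detection = fluorescence of resorufin formed from resazurin, Ex 544/Em 590 nm | benchmarks = positive control minus NADH, DMSO neutral control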
An asterisk follows results filed as active. Rule as the data show it, unless noted: active = inhibition above about 50%; inactive = the rest.

Screening Cc1ccc2c(CC(=O)NC3CCCc4ccccc43)coc2c1 (centres undefined) returned WT yeast gro inh -5, Diaphorase act 0.8, L major viab 2, G6PDH CS -5 and Diaphorase inh 16.
CS(=O)(=O)N(CC(=O)N1CCCC1)Cc1ccc(Cl)cc1 was read as WT yeast gro inh 1, Diaphorase act 0.9, L major viab 43, G6PDH CS -2 and Diaphorase inh 7.
O=C(CSc1nc2ccsc2c(=O)n1Cc1ccccc1)NCC1CCCO1 (centres undefined) was read as WT yeast gro inh -8, Diaphorase act 0.9, L major viab 12, G6PDH CS 2 and Diaphorase inh 8.
Screening COc1ccccc1NC(=O)/C(=C/c1cccc([N+](=O)[O-])c1)c1ccccc1 returned WT yeast gro inh 30, Diaphorase act 1, L major viab 89*, G6PDH CS -18 and Diaphorase inh 0.
For Cc1cccc(C)c1N(CC(=O)NCc1ccc(F)cc1)C(=O)c1csnn1 the results were WT yeast gro inh 4, Diaphorase act 1, L major viab -5, G6PDH CS 2 and Diaphorase inh 1.
`Cc1nn(-c2ccccc2)c2ncc(C(=O)c3cc(Cl)ccc3O)cc12` gave WT yeast gro inh 20, Diaphorase act 0.9, L major viab 40, G6PDH CS 6 and Diaphorase inh 14.
For Cc1cc(/C=C2/NC(=O)N(Cc3ccccc3F)C2=O)c(C)n1C the results were WT yeast gro inh -1, Diaphorase act 0.8, L major viab -5, G6PDH CS -6 and Diaphorase inh 20.
Screening O=C(COc1ccc(/C=N/NC(=O)c2ccccc2O)cc1)Nc1ccccc1 returned WT yeast gro inh 2, Diaphorase act 1.2, L major viab -5, G6PDH CS -1 and Diaphorase inh -20.
For CCS(=O)(=O)N1CCN(S(=O)(=O)c2ccc(F)cc2)CC1 the results were WT yeast gro inh -31, Diaphorase act 0.9, L major viab -4, G6PDH CS 13 and Diaphorase inh 6.
`Cc1nc(N2CCCCC2)c(C#N)c(C)c1[N+](=O)[O-]` gave WT yeast gro inh 18, Diaphorase act 1, L major viab -5, G6PDH CS 0 and Diaphorase inh 3.
`Cc1[nH]n(-c2nc(-c3cccc([N+](=O)[O-])c3)cs2)c(=O)c1C` gave WT yeast gro inh 13, Diaphorase act 0.9, L major viab -2, G6PDH CS -4 and Diaphorase inh 9.
`Cc1ccc(S(=O)(=O)Cn2nnnc2C(C(C)C)N2CCN(c3nc4ccccc4s3)CC2)cc1` (centres undefined) gave WT yeast gro inh 24, Diaphorase act 0.9, L major viab 99*, G6PDH CS 8 and Diaphorase inh 10.
For CCCOc1ccc(/C=N/NC(=S)Nc2ccccc2[N+](=O)[O-])c(O)c1 the results were WT yeast gro inh 22, Diaphorase act 1, L major viab 98*, G6PDH CS 9 and Diaphorase inh 2.
`COc1ccc(C(C(=O)NC2CCCCC2)N(C(=O)CCl)c2ccc(OC)cc2)cc1` (centres undefined) gave WT yeast gro inh 2, Diaphorase act 1, L major viab 93*, G6PDH CS -10 and Diaphorase inh 0.
Fc1ccccc1NC(=S)N1CCN(Cc2ccc3c(c2)OCO3)CC1 was read as WT yeast gro inh -3, Diaphorase act 0.9, L major viab 12, G6PDH CS 0 and Diaphorase inh 14.
`CC(C)N(Cc1nc2ccccc2[nH]1)C(C)C` gave WT yeast gro inh 4, Diaphorase act 1, L major viab 37, G6PDH CS -12 and Diaphorase inh 4.
Screening COc1ccc(CN(Cc2cc3cccc(C)c3[nH]c2=O)C(=O)N(C)C)cc1 returned WT yeast gro inh -2, Diaphorase act 0.9, L major viab -3, G6PDH CS 2 and Diaphorase inh 13.
`O=C(Nc1ccccc1)C1=C[C@@H](C2CCCCC2)C[C@@H](OCc2ccc(CO)cc2)O1` gave WT yeast gro inh 36, Diaphorase act 0.7, L major viab 97*, G6PDH CS 7 and Diaphorase inh 26.
For COc1ccc(C(=O)NC2(C(F)(F)F)C(=O)N(Cc3ccco3)C3=C2C(=O)CC(C)(C)C3)cc1OC (centres undefined) the results were WT yeast gro inh 14, Diaphorase act 0.9, L major viab -2, G6PDH CS 0 and Diaphorase inh 12.
For CCOC(=O)c1nn(-c2ccc(C)cc2)c(=O)c2c(N)scc12 the results were WT yeast gro inh 1, Diaphorase act 0.7, L major viab 11, G6PDH CS 34 and Diaphorase inh 28.
`CNC(=O)c1nnsc1S(=O)(=O)c1ccc(Cl)cc1` gave WT yeast gro inh 69*, Diaphorase act 0.9, L major viab 59*, G6PDH CS 11 and Diaphorase inh 9.
For CN(CCOC(=O)c1cccc(Br)c1)C(C)(C)C the results were WT yeast gro inh -4, Diaphorase act 1, L major viab -2, G6PDH CS -1 and Diaphorase inh 1.
O=C(Nc1nc(-c2cccs2)c(C(=O)C(F)(F)F)s1)c1ccccc1 was read as WT yeast gro inh 60*, Diaphorase act 0.8, L major viab 7, G6PDH CS 29 and Diaphorase inh 22.
COc1ccc(/C=C2\CC/C(=C\c3ccc(OC)c(OC)c3)C2=O)cc1OC was read as WT yeast gro inh 24, Diaphorase act 0.8, L major viab 27, G6PDH CS 12 and Diaphorase inh 20.
COc1ccc(CNc2nc3ccccc3n2C)c(OC)c1 was read as WT yeast gro inh -2, Diaphorase act 1.1, L major viab -6, G6PDH CS 4 and Diaphorase inh -9.
`Cc1cc(-n2c(C)cc(C(=O)CN3C(=O)NC4(CCCCC4C)C3=O)c2C)no1` (centres undefined) gave WT yeast gro inh -10, Diaphorase act 1.1, L major viab 79*, G6PDH CS 5 and Diaphorase inh -9.
Cc1ccccc1CSCC(=O)Nc1ccccc1-c1ccccc1 was read as WT yeast gro inh 74*, Diaphorase act 1, L major viab 9, G6PDH CS -1 and Diaphorase inh 2.
Screening COc1ccc(N2CCN(c3nc(NC(C)(C)C)nc(N4CCCCC4)n3)CC2)cc1 returned WT yeast gro inh 39, Diaphorase act 0.9, L major viab 97*, G6PDH CS -21 and Diaphorase inh 8.
Cc1ccc(C(=O)Nc2ccc(F)cc2)o1 was read as WT yeast gro inh 9, Diaphorase act 1, L major viab 51*, G6PDH CS 0 and Diaphorase inh 1.
CCOc1ccc(NC(=O)C(c2ccccn2)N(C(=O)CCl)c2ccc(OC)cc2)cc1 (centres undefined) was read as WT yeast gro inh -13, Diaphorase act 0.4, L major viab 10, G6PDH CS 20 and Diaphorase inh 56*.
